Legend:
[1] = folding enthalpy; higher = less favourable; fluorescence melt of hairpins on a sequencing array, two-state fit; settings: sodium 0.088 M
Outline: (§1)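 In 50 mM Na-HEPES pH 8.0 containing 25 mM NaCl, hairpins from the library on a sequenced MiSeq flow cell were imaged for Cy3 fluorescence at 2.5 °C steps up to 60 °C, with Cy3 and quencher oligos annealed. After normalisation to pre-quench Cy3 and to control constructs, two-state fits with bootstrapping gave melting temperature and folding enthalpy. Four replicates were combined by inverse-variance weighting, and fitted temperatures were shifted up by 9.35 °C to match UV melts.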

[2] = melting temperature; fluorescence melt of hairpins on a sequencing array, two-state fit, raised by 9.35 °C to match UV melts; settings: sodium 0.088 M
Outline: as §1

Sequence | folding enthalpy [1] [kcal/mol] | Tm [2] [°C]
GCGATGCGAAAGCACTGC ((..(((....)))..)) | -19.1 | 45.2
GGGCTCGAAAGAGCTCCC ((((((....)))..))) | -10.6 | 50
GCCTTGCGAAAGCACAGC ((..(((....)))..)) | -7.49 | 45.1
GATCTGACTCCAGATC ((((((....)))))) | -33.9 | 46.6
GTTTGGGCGAAAGCCAAC (((..(((....)))))) | -10.8 | 36.1
GGTGAGCCGAAAGGCACC (((..(((....)))))) | -13.2 | 44.3
GAATATGCGAAAGCATTC (((..(((....)))))) | -9.12 | 25
GGTTTGGGAAACCAAGTC (..((((....))))..) | -15.4 | 28.1
GATCGTCTTGACGATC ((((((....)))))) | -35.9 | 66.3
CGTGCGGAAACGCCAACG ((((((....)))..))) | -19.2 | 39.4
GCCGAGGGAAACCTTGGC (((.(((....))).))) | -35.4 | 58.3
GCGAGCGAAAGCTCACGC ((((((....)))..))) | -14.8 | 60.8
GTATGCCGAAAGGCTAC (((.(((....)))))) | -13.1 | 48.3
GATCTGCTTACAGATC ((((((....)))))) | -42.8 | 51.8
GGAGACGAAAGTCGCTCC ((((((....)))..))) | -13 | 42.4
GGAGGTGGAAACGCCTCC (((((.(....).))))) | -50 | 57.2
GGACTGCGAAAGCATTCC (((.(((....))).))) | -29.8 | 48.5
AGATCGAAAGATCT (((((....))))) | -23.2 | 50.9
GCACAGGGAAACCTGCGC ((.((((....)))).)) | -44.3 | 51.8
GGCATTCGAAAGAACGCC (((.(((....))).))) | -45.2 | 50.6
GCTGACGAAAGTCGCAGC ((((((....)))..))) | -16.7 | 49.5
GGCTGTGGAAACATGGCC (((..((....))..))) | -32.6 | 49.5
GCCGGCGAAAGCCGCGGC ((((((....)))..))) | -11.9 | 65.3

Sequence | folding enthalpy [1] [kcal/mol] | Tm [2] [°C]
GATCTGACTTCAGATC ((((((....)))))) | -34.2 | 49.2
GGGGTGAAAACCCC (((((....))))) | -21.1 | 66.6
GTTAATCGAAAGATAAAC (((.(((....))).))) | -20.7 | 31.6
GATCGTAAAGACGATC ((((((....)))))) | -31.4 | 51.1
GGCTTGGGAAACCAAACC ((.((((....)))).)) | -27.8 | 41
CGCCTCCGGAAACGGGCG (((..(((....)))))) | -25.6 | 48.1
GGCTACTCGAAAGAGGCC (((..(((....)))))) | -30 | 45.7
GATCACGTGAGTGATC ((((((....)))))) | -28.4 | 69.2
GGCTGCCGAAAGGCCGCC (((.(((....))).))) | -18.5 | 65
CGGACGGAAACGTGCCCG ((((((....)))..))) | -14.8 | 35.9
GCCGACGGAAACGTTGGC (((.(((....))).))) | -45.5 | 63.9
GATCATGTCCATGATC ((((((....)))))) | -42.5 | 54.8
GCTAGGCGAAAGCGTTGC ((.(.((....)).).)) | -21.9 | 42
GCTTATGGAAACATAGGC ((.((((....)))).)) | -32.8 | 41.6
GGGCATACGAAAGTACCC (((..(((....)))))) | -19.6 | 34.7
GACAAGAAATTGTC (((((....))))) | -17.2 | 37.2
GATCTCAAGGAGATC ((((((...)))))) | -37.4 | 54.2
GTACACCGAAAGGTTAC (((.(((....)))))) | -20.5 | 39.9
GCCTACGAAAGTATCGGC ((((((....)))..))) | -24.7 | 40.6
GGGCTCCGAAAGGAACCC (((.(((....))).))) | -44.1 | 56.5
GATCATAGCTATGATC ((((((....)))))) | -47.4 | 50.7
GATCACATCTGTGATC ((((((....)))))) | -38.7 | 57.9
GGGTTTGGAAACAAGCCC (((.(((....))).))) | -32.1 | 52.7

From the array DNA melting data of Ke et al. (doi:10.1101/2024.01.08.574731)
